Data from ChEMBL document CHEMBL3352430, “4-Aminopyridyl-based CYP51 inhibitors as anti-Trypanosoma cruzi drug leads with improved pharmacokinetic profile and in vivo potency” (J Med Chem, 2014).

System: Intestine
Test: Drug uptake in mouse intestine at 50 mg/kg, po in 20% Kolliphor measured at 8 hrs post dose
Assay type: ADME, organism-based
Design: dose 50 mg/kg, route oral
Conditions: in vivo; call rule not given here
In short: (§1)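 Female Swiss Webster mice, 8 weeks old, given a single 50 mg/kg oral gavage dose in 20% HPβCD or 20% Kolliphor. Tissues taken from three mice at 2 and 8 h post dose. Homogenized by probe sonication in PBS (1:4 w/v), protein precipitated with acetonitrile, and compound measured by LC-MS/MS in μM.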

Row | Structure (SMILES) | Drug uptake
1 | O=C(N[C@H](Cc1c[nH]c2ccccc12)C(=O)Nc1ccncc1)c1ccc(-c2ccc(F)c(F)c2)cc1F | Active

System: Trypanosoma cruzi
Test: Antitrypanosomal activity against Trypanosoma cruzi Y luc infected in mouse assessed as inhibition of parasitemia at 25 mg/kg, po bid in 20% Kolliphor administered for 4 consecutive days starting on day 3 of infection measured on day 7 post infection relative to vehicle-treated control
Assay type: functional
Conditions: not given
In short: (§2)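 Female Swiss Webster mice, 8 weeks old, infected ip with 10^5 T. cruzi Y luc trypomastigotes. Only mice with detectable luminescence on day 3 were treated. Compound given by oral gavage bid for four days, as a suspension in 20% HPβCD or a solution in 20% Kolliphor, five mice per group. Vehicle group and benznidazole 50 mg/kg served as controls. On day 7, mice were injected ip with 150 mg/kg d-luciferin and imaged after 5 min under isoflurane. Percent inhibition calculated against untreated mice; two-tailed paired t test.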

Row | Structure (SMILES) | inhibition in vivo at 25 mg/kg [%]
2 | O=C(N[C@H](Cc1c[nH]c2ccccc12)C(=O)Nc1ccncc1)c1ccc(-c2ccc(F)c(F)c2)cc1F | 41.5

System: not listed separately
Test: AUClast in mouse at 50 mg/kg, po in 20% Kolliphor
Assay type: ADME, organism-based
Design: time 0 - last, dose 50 mg/kg, route oral
Conditions: plasma
In short: (§3)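 Female Swiss Webster mice, 8 weeks old, given one oral gavage dose of 50 mg/kg as a 10 mg/mL preparation in the named vehicle (20% HPβCD suspension or 20% Kolliphor). Plasma sampled at about 0.25, 0.5, 1, 2, 4, 6, 8, 12 and 24 h, n = 3 per time point. Protein precipitated with 5 volumes acetonitrile, filtered, then LC-MS/MS. Values are averages of three mice.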

Row | Structure (SMILES) | AUC(0-t) [µM·h]
3 | O=C(N[C@H](Cc1c[nH]c2ccccc12)C(=O)Nc1ccncc1)c1ccc(-c2ccc(F)c(F)c2)cc1F | 32.5

System: Trypanosoma cruzi
Test: Antitrypanosomal activity against Trypanosoma cruzi Y luc infected in mouse assessed as inhibition of parasitemia at 50 mg/kg, po bid in 20% Kolliphor administered for 4 consecutive days starting on day 3 of infection measured on day 7 post infection relative to vehicle-treated control
Assay type: functional
Conditions: not given
In short: as §2

Row | Structure (SMILES) | inhibition in vivo at 50 mg/kg [%]
4 | O=C(N[C@H](Cc1c[nH]c2ccccc12)C(=O)Nc1ccncc1)c1ccc(-c2ccc(F)c(F)c2)cc1F | 78.5

System: Liver
Test: Drug uptake in mouse liver at 50 mg/kg, po in 20% Kolliphor measured at 8 hrs post dose
Assay type: ADME, organism-based
Design: dose 50 mg/kg, route oral
Conditions: in vivo
In short: as §1

Row | Structure (SMILES) | Drug uptake
5 | O=C(N[C@H](Cc1c[nH]c2ccccc12)C(=O)Nc1ccncc1)c1ccc(-c2ccc(F)c(F)c2)cc1F | Active

System: not listed separately
Test: Tmax in mouse at 50 mg/kg, po in 20% Kolliphor
Assay type: ADME, organism-based
Design: dose 50 mg/kg, route oral
Conditions: in vivo
In short: as §3

Row | Structure (SMILES) | Tmax [h]
6 | O=C(N[C@H](Cc1c[nH]c2ccccc12)C(=O)Nc1ccncc1)c1ccc(-c2ccc(F)c(F)c2)cc1F | 2

System: Lung
Test: Drug uptake in mouse lung at 50 mg/kg, po in 20% HP-beta-CD measured at 8 hrs post dose
Assay type: ADME, organism-based
Design: dose 50 mg/kg, route oral
Conditions: in vivo
In short: as §1

Row | Structure (SMILES) | Drug uptake
7 | O=C(N[C@H](Cc1c[nH]c2ccccc12)C(=O)Nc1ccncc1)c1ccc(-c2ccc(F)c(F)c2)cc1F | Active

System: not listed separately
Test: Drug uptake in mouse fat at 50 mg/kg, po in 20% HP-beta-CD measured at 8 hrs post dose
Assay type: ADME, organism-based, Adipose tissue
Design: dose 50 mg/kg, route oral
Conditions: in vivo
In short: as §1

Row | Structure (SMILES) | Drug uptake
8 | O=C(N[C@H](Cc1c[nH]c2ccccc12)C(=O)Nc1ccncc1)c1ccc(-c2ccc(F)c(F)c2)cc1F | Active

System: not listed separately
Test: Drug uptake in mouse fat at 50 mg/kg, po in 20% Kolliphor measured at 8 hrs post dose
Assay type: ADME, organism-based, Adipose tissue
Design: dose 50 mg/kg, route oral
Conditions: in vivo
In short: as §1

Row | Structure (SMILES) | Drug uptake
9 | O=C(N[C@H](Cc1c[nH]c2ccccc12)C(=O)Nc1ccncc1)c1ccc(-c2ccc(F)c(F)c2)cc1F | Active

System: not listed separately
Test: Drug uptake in mouse skeletal muscle at 50 mg/kg, po in 20% HP-beta-CD measured at 8 hrs post dose
Assay type: ADME, organism-based, Muscle tissue
Design: dose 50 mg/kg, route oral
Conditions: in vivo
In short: as §1

Row | Structure (SMILES) | Drug uptake
10 | O=C(N[C@H](Cc1c[nH]c2ccccc12)C(=O)Nc1ccncc1)c1ccc(-c2ccc(F)c(F)c2)cc1F | Active

System: Heart
Test: Drug uptake in mouse heart at 50 mg/kg, po in 20% Kolliphor measured at 8 hrs post dose
Assay type: ADME, organism-based
Design: dose 50 mg/kg, route oral
Conditions: in vivo
In short: as §1

Row | Structure (SMILES) | Drug uptake
11 | O=C(N[C@H](Cc1c[nH]c2ccccc12)C(=O)Nc1ccncc1)c1ccc(-c2ccc(F)c(F)c2)cc1F | Active

System: Heart
Test: Drug uptake in mouse heart at 50 mg/kg, po in 20% HP-beta-CD measured at 8 hrs post dose
Assay type: ADME, organism-based
Design: dose 50 mg/kg, route oral
Conditions: in vivo
In short: as §1

Row | Structure (SMILES) | Drug uptake
12 | O=C(N[C@H](Cc1c[nH]c2ccccc12)C(=O)Nc1ccncc1)c1ccc(-c2ccc(F)c(F)c2)cc1F | Active

System: not listed separately
Test: Clearance in mouse at 50 mg/kg, po in 20% Kolliphor
Assay type: ADME, organism-based
Design: dose 50 mg/kg, route oral
Conditions: in vivo
In short: as §3

Row | Structure (SMILES) | CL/F [mL/min/kg]
13 | O=C(N[C@H](Cc1c[nH]c2ccccc12)C(=O)Nc1ccncc1)c1ccc(-c2ccc(F)c(F)c2)cc1F | 53.8

System: C2C12
Test: Cytotoxicity against mouse C2C12 cells up to 10 uM
Assay type: cell-based
Conditions: not given
In short: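 Mouse C2C12 myoblasts infected with T. cruzi CA-I/72, then exposed at 24 h postinfection to compound at 10 μM down to 5 pM in 5-fold steps for 72 h at 37 °C. Cells fixed in paraformaldehyde, stained with DAPI and scored by automated imaging. Triplicate wells; uninfected and infected untreated wells as controls.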

Row | Structure (SMILES) | Activity
14 | O=C(N[C@H](Cc1c[nH]c2ccccc12)C(=O)Nc1ccncc1)c1ccc(-c2ccc(F)c(F)c2)cc1F | Non-toxic

System: Liver
Test: Drug uptake in mouse liver at 50 mg/kg, po in 20% HP-beta-CD measured at 8 hrs post dose
Assay type: ADME, organism-based
Design: dose 50 mg/kg, route oral
Conditions: in vivo
In short: as §1

Row | Structure (SMILES) | Drug uptake
15 | O=C(N[C@H](Cc1c[nH]c2ccccc12)C(=O)Nc1ccncc1)c1ccc(-c2ccc(F)c(F)c2)cc1F | Active

System: Intestine
Test: Drug uptake in mouse intestine at 50 mg/kg, po in 20% HP-beta-CD measured at 8 hrs post dose
Assay type: ADME, organism-based
Design: dose 50 mg/kg, route oral
Conditions: in vivo
In short: as §1

Row | Structure (SMILES) | Drug uptake
16 | O=C(N[C@H](Cc1c[nH]c2ccccc12)C(=O)Nc1ccncc1)c1ccc(-c2ccc(F)c(F)c2)cc1F | Active

System: not listed separately
Test: Half life in mouse at 50 mg/kg, po in 20% Kolliphor
Assay type: ADME, organism-based
Design: dose 50 mg/kg, route oral
Conditions: in vivo
In short: as §3

Row | Structure (SMILES) | half-life [h]
17 | O=C(N[C@H](Cc1c[nH]c2ccccc12)C(=O)Nc1ccncc1)c1ccc(-c2ccc(F)c(F)c2)cc1F | 3.29

System: not listed separately
Test: Cmax in mouse at 50 mg/kg, po in 20% Kolliphor
Assay type: ADME, organism-based
Design: dose 50 mg/kg, route oral
Conditions: in vivo
In short: as §3

Row | Structure (SMILES) | Cmax [µM]
18 | O=C(N[C@H](Cc1c[nH]c2ccccc12)C(=O)Nc1ccncc1)c1ccc(-c2ccc(F)c(F)c2)cc1F | 3.71

System: Trypanosoma cruzi
Test: Antitrypanosomal activity against Trypanosoma cruzi Y luc infected in mouse assessed as inhibition of parasitemia at 40 mg/kg, ip bid in 60% DMSO administered for 4 consecutive days starting on day 3 of infection measured on day 7 post infection relative to vehicle-treated control
Conditions: not given

Row | Structure (SMILES) | inhibition in vivo at 40 mg/kg [%]
19 | O=C(N[C@H](Cc1c[nH]c2ccccc12)C(=O)Nc1ccncc1)c1ccc(-c2ccc(F)c(F)c2)cc1F | 83.6

System: not listed separately
Test: Drug uptake in mouse skeletal muscle at 50 mg/kg, po in 20% Kolliphor measured at 8 hrs post dose
Assay type: ADME, organism-based, Muscle tissue
Design: dose 50 mg/kg, route oral
Conditions: in vivo
In short: as §1

Row | Structure (SMILES) | Drug uptake
20 | O=C(N[C@H](Cc1c[nH]c2ccccc12)C(=O)Nc1ccncc1)c1ccc(-c2ccc(F)c(F)c2)cc1F | Active

System: Lung
Test: Drug uptake in mouse lung at 50 mg/kg, po in 20% Kolliphor measured at 8 hrs post dose
Assay type: ADME, organism-based
Design: dose 50 mg/kg, route oral
Conditions: in vivo
In short: as §1

Row | Structure (SMILES) | Drug uptake
21 | O=C(N[C@H](Cc1c[nH]c2ccccc12)C(=O)Nc1ccncc1)c1ccc(-c2ccc(F)c(F)c2)cc1F | Active
